Assays:
[1] = target: SRSF protein kinase 2 (Homo sapiens) (UniProt P78362); test: Inhibition of SRPK2 at 1 uM in presence of 10 uM ATP by Select Screen kinase assay relative to untreated control
Method in brief: (§1)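 Commercial SelectScreen profiling panel of 220 purified kinases. Each kinase was tested at a single inhibitor concentration of 1 μM, and activity was expressed as percent inhibition.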

[2] = target: Serine/threonine-protein kinase 24 (Homo sapiens) (UniProt Q9Y6E0); test: Inhibition of STK24 at 1 uM in presence of 100 uM ATP by Select Screen kinase assay relative to untreated control; method in brief: as §1
[3] = target: T1, Serine/threonine-protein kinase TAO2 (Homo sapiens) (UniProt Q9UL54); test: Inhibition of TAOK2 at 1 uM in presence of 10 uM ATP by Select Screen kinase assay relative to untreated control; method in brief: as §1
T1 sequence (whole entry): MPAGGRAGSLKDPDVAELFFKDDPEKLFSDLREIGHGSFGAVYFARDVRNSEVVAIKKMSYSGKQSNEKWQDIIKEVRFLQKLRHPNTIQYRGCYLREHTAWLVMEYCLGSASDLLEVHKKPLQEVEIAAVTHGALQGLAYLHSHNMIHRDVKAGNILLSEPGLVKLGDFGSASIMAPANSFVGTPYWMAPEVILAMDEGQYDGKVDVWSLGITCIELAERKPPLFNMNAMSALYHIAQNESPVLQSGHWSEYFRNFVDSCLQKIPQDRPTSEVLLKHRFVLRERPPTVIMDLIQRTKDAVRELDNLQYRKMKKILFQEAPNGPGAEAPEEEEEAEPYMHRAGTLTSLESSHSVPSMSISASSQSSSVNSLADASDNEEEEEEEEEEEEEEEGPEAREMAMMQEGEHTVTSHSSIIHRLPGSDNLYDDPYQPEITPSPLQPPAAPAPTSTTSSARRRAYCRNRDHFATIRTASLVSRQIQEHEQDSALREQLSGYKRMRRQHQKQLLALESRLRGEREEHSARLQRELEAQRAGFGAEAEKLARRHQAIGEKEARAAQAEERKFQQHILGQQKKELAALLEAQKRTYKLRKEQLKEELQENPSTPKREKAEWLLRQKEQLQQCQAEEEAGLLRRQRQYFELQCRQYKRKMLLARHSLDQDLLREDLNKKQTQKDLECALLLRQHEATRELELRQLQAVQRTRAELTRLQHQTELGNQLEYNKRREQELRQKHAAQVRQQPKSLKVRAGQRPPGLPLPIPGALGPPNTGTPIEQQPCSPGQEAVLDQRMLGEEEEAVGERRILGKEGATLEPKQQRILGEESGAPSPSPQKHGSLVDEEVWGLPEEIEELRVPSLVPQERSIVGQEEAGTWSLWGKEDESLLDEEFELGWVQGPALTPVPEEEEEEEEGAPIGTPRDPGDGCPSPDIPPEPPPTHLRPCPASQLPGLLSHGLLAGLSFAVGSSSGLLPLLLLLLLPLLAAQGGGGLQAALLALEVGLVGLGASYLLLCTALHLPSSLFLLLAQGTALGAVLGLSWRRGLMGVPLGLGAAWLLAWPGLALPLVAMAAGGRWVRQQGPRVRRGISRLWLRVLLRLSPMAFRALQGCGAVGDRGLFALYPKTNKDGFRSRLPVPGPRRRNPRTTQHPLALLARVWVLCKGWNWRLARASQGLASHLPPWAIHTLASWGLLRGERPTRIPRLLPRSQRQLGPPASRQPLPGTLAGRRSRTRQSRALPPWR

[4] = target: T2, Serine/threonine-protein kinase DCLK2 (Homo sapiens) (UniProt Q8N568); test: Inhibition of DCAMKL2 at 1 uM in presence of 100 uM ATP by Select Screen kinase assay relative to untreated control
T2 sequence (whole entry): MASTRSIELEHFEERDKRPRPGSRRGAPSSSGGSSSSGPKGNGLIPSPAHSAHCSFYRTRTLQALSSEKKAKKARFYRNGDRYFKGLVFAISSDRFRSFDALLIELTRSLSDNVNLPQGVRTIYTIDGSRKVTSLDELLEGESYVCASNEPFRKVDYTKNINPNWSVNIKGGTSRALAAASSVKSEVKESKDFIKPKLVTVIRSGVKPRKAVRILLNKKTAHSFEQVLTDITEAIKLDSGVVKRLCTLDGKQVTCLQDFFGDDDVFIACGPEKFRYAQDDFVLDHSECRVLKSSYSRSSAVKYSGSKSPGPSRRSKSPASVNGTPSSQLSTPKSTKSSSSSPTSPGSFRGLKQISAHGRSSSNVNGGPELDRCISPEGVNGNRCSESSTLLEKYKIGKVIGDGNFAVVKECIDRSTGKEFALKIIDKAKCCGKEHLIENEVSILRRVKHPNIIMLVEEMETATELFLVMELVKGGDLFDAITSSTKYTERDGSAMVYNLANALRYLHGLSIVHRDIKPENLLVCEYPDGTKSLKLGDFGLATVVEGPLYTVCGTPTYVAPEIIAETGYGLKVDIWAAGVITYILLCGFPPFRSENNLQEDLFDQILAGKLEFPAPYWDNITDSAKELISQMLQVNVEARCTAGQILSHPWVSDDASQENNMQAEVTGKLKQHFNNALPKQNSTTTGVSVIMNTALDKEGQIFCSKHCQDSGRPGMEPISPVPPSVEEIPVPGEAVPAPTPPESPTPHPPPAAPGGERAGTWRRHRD
Method in brief: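 Single-point screen at 1 μM against a panel of 220 purified kinases, run by Invitrogen staff as a SelectScreen profiling service. Read-out is percent inhibition of kinase activity.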

[5] = tested on: Fibroblast growth factor receptor 3 (Homo sapiens), P22607 [K650E]; test: Inhibition of FGFR3 K650E mutant at 1 uM in presence of 10 uM ATP by Select Screen kinase assay relative to untreated control
Method in brief: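 Single-concentration profiling at 1 μM against a panel of 220 purified kinases, run as an outsourced SelectScreen kinase profiling service. Activity is expressed as percent inhibition.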

[6] = target: Platelet-derived growth factor receptor alpha (Homo sapiens) (UniProt P16234); test: Inhibition of PDGFRalpha at 1 uM in presence of 100 uM ATP by Select Screen kinase assay relative to untreated control; method in brief: as §1
Chain of Platelet-derived growth factor receptor alpha (Homo sapiens) (P16234 whole entry): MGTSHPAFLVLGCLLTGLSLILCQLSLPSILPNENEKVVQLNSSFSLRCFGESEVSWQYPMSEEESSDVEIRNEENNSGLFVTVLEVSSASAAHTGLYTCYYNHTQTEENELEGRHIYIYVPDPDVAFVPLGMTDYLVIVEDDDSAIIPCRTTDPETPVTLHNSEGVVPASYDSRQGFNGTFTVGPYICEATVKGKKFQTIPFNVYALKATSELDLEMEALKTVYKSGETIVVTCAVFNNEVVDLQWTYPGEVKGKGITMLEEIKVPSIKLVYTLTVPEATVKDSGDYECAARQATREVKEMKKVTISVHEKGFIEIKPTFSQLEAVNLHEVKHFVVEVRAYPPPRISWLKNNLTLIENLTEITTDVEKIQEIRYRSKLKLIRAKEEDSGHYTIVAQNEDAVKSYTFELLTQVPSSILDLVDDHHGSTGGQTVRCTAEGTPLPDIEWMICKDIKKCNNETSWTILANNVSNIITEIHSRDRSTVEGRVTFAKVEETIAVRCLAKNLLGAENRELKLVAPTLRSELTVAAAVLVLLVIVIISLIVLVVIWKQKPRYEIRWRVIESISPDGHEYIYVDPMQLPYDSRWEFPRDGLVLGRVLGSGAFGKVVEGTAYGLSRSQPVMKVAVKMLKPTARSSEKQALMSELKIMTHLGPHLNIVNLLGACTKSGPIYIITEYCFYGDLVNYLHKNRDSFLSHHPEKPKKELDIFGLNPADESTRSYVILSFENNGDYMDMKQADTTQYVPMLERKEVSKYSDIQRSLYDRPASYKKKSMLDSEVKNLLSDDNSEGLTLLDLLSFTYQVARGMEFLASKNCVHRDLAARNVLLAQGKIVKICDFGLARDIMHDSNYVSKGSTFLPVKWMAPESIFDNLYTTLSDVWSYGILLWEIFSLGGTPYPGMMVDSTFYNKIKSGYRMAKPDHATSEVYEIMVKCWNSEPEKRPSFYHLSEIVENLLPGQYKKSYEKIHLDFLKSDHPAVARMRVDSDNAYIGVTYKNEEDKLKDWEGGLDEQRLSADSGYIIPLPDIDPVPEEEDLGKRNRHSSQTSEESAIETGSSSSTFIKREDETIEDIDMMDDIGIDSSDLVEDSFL

Chain of Fibroblast growth factor receptor 3 (Homo sapiens), P22607 [K650E] (P22607 whole entry K650E): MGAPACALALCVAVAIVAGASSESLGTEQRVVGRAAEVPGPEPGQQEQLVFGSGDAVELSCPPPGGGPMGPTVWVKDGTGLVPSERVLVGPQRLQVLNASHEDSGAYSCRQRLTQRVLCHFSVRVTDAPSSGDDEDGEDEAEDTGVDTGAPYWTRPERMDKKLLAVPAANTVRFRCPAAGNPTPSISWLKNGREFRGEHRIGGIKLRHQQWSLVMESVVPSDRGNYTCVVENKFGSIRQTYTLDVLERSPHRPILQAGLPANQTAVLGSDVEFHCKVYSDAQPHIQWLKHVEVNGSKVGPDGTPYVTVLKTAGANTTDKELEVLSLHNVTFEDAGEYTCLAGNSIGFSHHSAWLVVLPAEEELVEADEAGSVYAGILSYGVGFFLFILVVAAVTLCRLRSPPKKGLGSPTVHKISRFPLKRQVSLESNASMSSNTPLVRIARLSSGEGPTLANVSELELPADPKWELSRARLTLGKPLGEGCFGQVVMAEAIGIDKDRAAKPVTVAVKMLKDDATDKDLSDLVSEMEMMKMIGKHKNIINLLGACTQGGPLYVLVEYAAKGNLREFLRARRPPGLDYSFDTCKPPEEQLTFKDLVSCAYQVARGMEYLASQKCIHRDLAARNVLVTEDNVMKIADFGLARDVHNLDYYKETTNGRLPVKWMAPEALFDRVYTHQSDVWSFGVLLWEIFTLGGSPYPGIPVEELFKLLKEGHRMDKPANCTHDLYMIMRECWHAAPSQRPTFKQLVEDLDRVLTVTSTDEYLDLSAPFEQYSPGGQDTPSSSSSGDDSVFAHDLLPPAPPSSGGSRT
Chain of SRSF protein kinase 2 (Homo sapiens) (P78362 whole entry, looked up): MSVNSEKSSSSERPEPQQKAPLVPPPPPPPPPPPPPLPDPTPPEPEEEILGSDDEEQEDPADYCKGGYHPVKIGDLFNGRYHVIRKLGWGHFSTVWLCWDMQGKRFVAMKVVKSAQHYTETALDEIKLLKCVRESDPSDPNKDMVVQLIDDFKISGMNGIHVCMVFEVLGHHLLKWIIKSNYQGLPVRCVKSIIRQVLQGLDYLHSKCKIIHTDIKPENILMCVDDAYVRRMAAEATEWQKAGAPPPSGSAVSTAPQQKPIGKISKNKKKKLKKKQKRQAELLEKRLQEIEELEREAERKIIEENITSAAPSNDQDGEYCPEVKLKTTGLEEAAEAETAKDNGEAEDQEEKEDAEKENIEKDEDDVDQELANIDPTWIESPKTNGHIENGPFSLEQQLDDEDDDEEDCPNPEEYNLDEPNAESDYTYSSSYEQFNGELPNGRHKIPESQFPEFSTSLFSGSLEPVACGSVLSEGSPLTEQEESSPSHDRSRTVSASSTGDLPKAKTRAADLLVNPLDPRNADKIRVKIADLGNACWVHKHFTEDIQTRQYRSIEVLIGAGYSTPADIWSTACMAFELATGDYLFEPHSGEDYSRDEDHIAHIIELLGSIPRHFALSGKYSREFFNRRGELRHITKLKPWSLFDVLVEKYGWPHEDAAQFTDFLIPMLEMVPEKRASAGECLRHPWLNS
Chain of Serine/threonine-protein kinase 24 (Homo sapiens) (Q9Y6E0 whole entry, looked up): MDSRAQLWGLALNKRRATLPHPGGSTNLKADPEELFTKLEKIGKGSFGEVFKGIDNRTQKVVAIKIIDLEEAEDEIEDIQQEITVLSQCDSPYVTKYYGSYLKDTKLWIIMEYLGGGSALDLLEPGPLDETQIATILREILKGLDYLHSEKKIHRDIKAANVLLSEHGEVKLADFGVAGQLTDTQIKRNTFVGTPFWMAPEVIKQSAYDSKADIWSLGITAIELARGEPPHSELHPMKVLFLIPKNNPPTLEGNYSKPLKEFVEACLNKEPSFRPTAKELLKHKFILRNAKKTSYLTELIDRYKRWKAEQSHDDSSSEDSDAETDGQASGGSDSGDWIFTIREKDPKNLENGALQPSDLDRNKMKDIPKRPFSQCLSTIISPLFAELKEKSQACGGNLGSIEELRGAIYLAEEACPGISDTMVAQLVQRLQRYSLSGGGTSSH

COc1ccccc1N1CCN(c2ncnc3[nH]nc(Br)c23)CC1
inhibition [1]: 4%
inhibition [2]: 27%
inhibition [3]: 2%
inhibition [4]: 6%
inhibition [5]: 12%
inhibition [6]: 3%

Cc1n[nH]c2ccc(-c3cncc(OC[C@@H](N)Cc4c[nH]c5ccccc45)c3)cc12
inhibition [1]: 39%
inhibition [2]: 76%
inhibition [3]: 35%
inhibition [4]: 11%
inhibition [5]: 8%
inhibition [6]: 1%

O=C(NCCCNc1nc(Nc2cccc(NC(=O)N3CCCC3)c2)ncc1I)c1cccs1
inhibition [1]: 5%
inhibition [2]: 2%
inhibition [3]: 82%
inhibition [4]: 10%
inhibition [5]: 38%
inhibition [6]: 93%

Reference: ChEMBL document CHEMBL1250448, “Inhibitor hijacking of Akt activation” (Nat Chem Biol, 2009)
